ChEMBL document CHEMBL3608261, “Metabolically programmed iron chelators” (Bioorg Med Chem, 2015)

Tests used:
Rattus norvegicus [1] = assay: Drug metabolism in Sprague-Dawley rat kidney assessed as (S)-4'-(3-carboxypropyloxy)-DADFT level at 300 umol/kg, sc after 8 hrs by HPLC analysis; assay type: ADME, organism-based; settings: in vivo
Outline: (§1)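 Single sc injection in male Sprague-Dawley rats (250–350 g) of the monosodium salt at 300 µmol/kg, n=3 per time point, killed by CO2 at 0.5–8 h. Plasma came from citrated cardiac blood; organs were frozen. Homogenates were made 1:3 in 0.5 N HClO4, given a methanol rinse, held 30 min at −20 °C, centrifuged, diluted in pH 3.0 phosphate/CH3CN and filtered. RP-amide HPLC, UV 310 nm; values are means, nmol/g wet weight or µM.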

Rattus norvegicus [2] = assay: Iron clearing efficiency in bile duct cannulated Sprague-Dawley rat assessed as clearance of iron in urine at 300 umol/kg, po measured at 3 hrs intervals for up to 48 hrs relative to control; assay type: functional
Rattus norvegicus [3] = assay: Drug metabolism in Sprague-Dawley rat plasma assessed as parent compound and metabolite level at 300 umol/kg, sc after 4 hrs by HPLC analysis; assay type: ADME, organism-based; settings: in vivo
Outline: (§2)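 Rats (male Sprague-Dawley, 250–350 g) were dosed sc once with the monosodium salt, 300 µmol/kg, three animals per time point up to 8 h. Plasma came from citrated cardiac blood; liver was frozen after CO2 euthanasia. Parent and metabolites were quantified by HPLC with UV at 310 nm against linear calibration curves (detection limit 0.25 µM, linear 1–1000 µM). Data are means.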

Rattus norvegicus [4] = assay: Drug metabolism in Sprague-Dawley rat pancreas assessed as (S)-4'-(carboxymethoxy)-DADFT level at 300 umol/kg, sc after 4 to 8 hrs by HPLC analysis; assay type: ADME, organism-based; settings: in vivo; outline: as §1
Rattus norvegicus [5] = assay: Toxicity in Sprague-Dawley rat assessed as mortality at 384 umol/kg, po qd for 10 days; assay type: organism-based; settings: in vivo, 240 h
Outline: (§3)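 Male Sprague-Dawley rats (n=5, 375–400 g) with normal iron stores, housed singly in metabolic cages and weighed daily. Drug given po by gavage as monosodium salt once daily for 10 days, dosed in the morning after overnight fast; fed ~3 h post-drug. Euthanized day 11; CBC, serum chemistries and 25 tissues/rat for outside histopathology; age-matched untreated controls.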

Rattus norvegicus [6] = assay: Drug metabolism in Sprague-Dawley rat pancreas assessed as (S)-4'-(5-carboxypentyloxy)-DADFT level at 300 umol/kg, sc after 4 to 8 hrs by HPLC analysis; assay type: ADME, organism-based; settings: in vivo; outline: as §1
Rattus norvegicus [7] = assay: Toxicity in Sprague-Dawley rat assessed as histopathology at 384 umol/kg, po qd for 10 days; assay type: organism-based; settings: in vivo, 240 h; outline: as §3
Rattus norvegicus [8] = assay: Drug metabolism in Sprague-Dawley rat plasma assessed as (S)-4'-(carboxymethoxy)-DADFT level at 300 umol/kg, sc after 8 hrs by HPLC analysis; assay type: ADME, organism-based; settings: in vivo; outline: as §1
Rattus norvegicus [9] = assay: Drug metabolism in Sprague-Dawley rat pancreas assessed as (S)-4'-(5-carboxypentyloxy)-DADFT level at 300 umol/kg, sc after 0.5 to 8 hrs by HPLC analysis; assay type: ADME, organism-based; settings: in vivo; outline: as §1
Rattus norvegicus [10] = assay: Drug metabolism in Sprague-Dawley rat heart assessed as (S)-4'-(5-carboxypentyloxy)-DADFT level at 300 umol/kg, sc up to 8 hrs by HPLC analysis; assay type: ADME, organism-based; settings: in vivo; outline: as §1
Rattus norvegicus [11] = assay: Drug metabolism in Sprague-Dawley rat liver assessed as (S)-4'-(5-carboxypentyloxy)-DADFT level at 300 umol/kg, sc after 0.5 to 1 hrs by HPLC analysis; assay type: ADME, organism-based; settings: in vivo; outline: as §1
Rattus norvegicus [12] = assay: Drug metabolism in Sprague-Dawley rat plasma assessed as parent compound and metabolite level at 300 umol/kg, sc after 8 hrs by HPLC analysis; assay type: ADME, organism-based; settings: in vivo, read-out: Drug metabolism; outline: as §2
[13] = Performance ratio, ratio of iron clearing efficiency in […] at 75 umol/kg, po to iron clearing efficiency in bile duct cannulated Sprague-Dawley rat at 300 umol/kg, po; assay type: functional
Outline: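 Performance ratio = mean ICE in iron-overloaded Cebus apella (75 µmol/kg) divided by mean ICE in bile duct-cannulated rats (300 µmol/kg), by the same route.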

Rattus norvegicus [14] = assay: Drug metabolism in Sprague-Dawley rat pancreas assessed as (S)-4'-(3-carboxypropyloxy)-DADFT level at 300 umol/kg, sc after 1 hr by HPLC analysis; assay type: ADME, organism-based; settings: in vivo; outline: as §1
Rattus norvegicus [15] = assay: Drug metabolism in Sprague-Dawley rat liver assessed as parent compound and metabolite level at 300 umol/kg, sc after 8 hrs by HPLC analysis; assay type: ADME, organism-based; settings: in vivo; outline: as §2
Rattus norvegicus [16] = assay: Drug metabolism in Sprague-Dawley rat kidney assessed as (S)-4'-(3-carboxypropyloxy)-DADFT level at 300 umol/kg, sc after 0.5 to 1 hrs by HPLC analysis; assay type: ADME, organism-based; settings: in vivo; outline: as §1
Rattus norvegicus [17] = assay: Drug metabolism in Sprague-Dawley rat kidney assessed as (S)-4'-(carboxymethoxy)-DADFT level at 300 umol/kg, sc after 8 hrs by HPLC analysis; assay type: ADME, organism-based; settings: in vivo; outline: as §1
Rattus norvegicus [18] = assay: Drug metabolism in Sprague-Dawley rat pancreas assessed as (S)-4'-(3-carboxypropyloxy)-DADFT level at 300 umol/kg, sc after 0.5 hrs by HPLC analysis; assay type: ADME, organism-based; settings: in vivo; outline: as §1
Rattus norvegicus [19] = assay: Iron clearing efficiency in bile duct cannulated Sprague-Dawley rat assessed as clearance of iron in bile at 300 umol/kg, po measured at 3 hrs intervals for up to 48 hrs relative to control; assay type: functional
Outline: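 Non-iron-overloaded male Sprague-Dawley rats (400–450 g) with cannulated bile ducts received 300 µmol/kg po or sc. […] Bile was sampled every 3 h for up to 48 h and urine at 24 h intervals. ICE = (treated minus control iron excretion) / theoretical output (2:1 ligand:Fe) × 100 over 48 h. Mean ± SEM.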

Sapajus apella = assay: Iron clearing efficiency in bile duct cannulated Cebus apella assessed as clearance of iron in bile at 75 umol/kg, po measured at 3 hrs intervals for up to 48 hrs relative to control; assay type: functional
Rattus norvegicus [20] = assay: Drug metabolism in Sprague-Dawley rat kidney assessed as (S)-4'-(carboxymethoxy)-DADFT level at 300 umol/kg, sc after 1 hr by HPLC analysis; assay type: ADME, organism-based; settings: in vivo; outline: as §1
Rattus norvegicus [21] = assay: Toxicity in Sprague-Dawley rat assessed as BUN level in blood at 384 umol/kg, po qd for 10 days; assay type: organism-based; settings: in vivo, 240 h
Outline: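 Male Sprague-Dawley rats (n=5, 375–400 g) with normal iron stores were housed in metabolic cages. Drug was given po as the monosodium salt, once daily for 10 days at 384 µmol/kg/day. Rats were fasted overnight, dosed in the morning, and fed about 3 h post-drug. They were euthanized on day 11, and blood was taken for serum chemistry including BUN. Age-matched untreated rats served as controls.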

Rattus norvegicus [22] = assay: Drug metabolism in Sprague-Dawley rat kidney assessed as (S)-4'-(carboxymethoxy)-DADFT level at 300 umol/kg, sc after 0.5 hrs by HPLC analysis; assay type: ADME, organism-based; settings: in vivo; outline: as §1
Rattus norvegicus [23] = assay: Drug metabolism in Sprague-Dawley rat pancreas assessed as parent compound level at 300 umol/kg, sc after 0.5 hrs by HPLC analysis; assay type: ADME, organism-based; settings: in vivo; outline: as §1
Rattus norvegicus [24] = assay: Drug metabolism in Sprague-Dawley rat heart assessed as (S)-4'-(carboxymethoxy)-DADFT level at 300 umol/kg, sc after 1 hr by HPLC analysis; assay type: ADME, organism-based; settings: in vivo; outline: as §1
Rattus norvegicus [25] = assay: Drug metabolism in Sprague-Dawley rat pancreas assessed as (S)-4'-(3-carboxypropyloxy)-DADFT level at 300 umol/kg, sc after 4 to 8 hrs by HPLC analysis; assay type: ADME, organism-based; settings: in vivo; outline: as §1
Rattus norvegicus [26] = assay: Drug metabolism in Sprague-Dawley rat heart assessed as (S)-4'-(carboxymethoxy)-DADFT level at 300 umol/kg, sc after 0.5 hrs by HPLC analysis; assay type: ADME, organism-based; settings: in vivo; outline: as §1
Rattus norvegicus [27] = assay: Drug metabolism in Sprague-Dawley rat heart assessed as (S)-4'-(3-carboxypropyloxy)-DADFT level at 300 umol/kg, sc after 0.5 to 1 hrs by HPLC analysis; assay type: ADME, organism-based; settings: in vivo; outline: as §1
Rattus norvegicus [28] = assay: Drug metabolism in Sprague-Dawley rat heart assessed as (S)-4'-(carboxymethoxy)-DADFT level at 300 umol/kg, sc after 2 to 8 hrs by HPLC analysis; assay type: ADME, organism-based; settings: in vivo; outline: as §1
Rattus norvegicus [29] = assay: Drug metabolism in Sprague-Dawley rat kidney assessed as (S)-4'-(5-carboxypentyloxy)-DADFT level at 300 umol/kg, sc after 0.5 to 1 hrs by HPLC analysis; assay type: ADME, organism-based; settings: in vivo; outline: as §1
Rattus norvegicus [30] = assay: Drug metabolism in Sprague-Dawley rat heart assessed as parent compound level at 300 umol/kg, sc after 0.5 hrs by HPLC analysis; assay type: ADME, organism-based; settings: in vivo; outline: as §1
Rattus norvegicus [31] = assay: Drug metabolism in Sprague-Dawley rat liver assessed as parent compound and (S)-4'-(3-carboxypropyloxy)-DADFT level at 300 umol/kg, sc after 8 hrs by HPLC analysis; assay type: ADME, organism-based; settings: in vivo; outline: as §1
Rattus norvegicus [32] = assay: Drug metabolism in Sprague-Dawley rat kidney assessed as (S)-4'-(carboxymethoxy)-DADFT level at 300 umol/kg, sc after 2 hrs by HPLC analysis; assay type: ADME, organism-based; settings: in vivo; outline: as §1

With `C[C@]1(C(=O)O)CSC(c2ccc(OCCCCCCO)cc2O)=N1` the Drug metabolism (Rattus norvegicus [1]) was “metabolite_notdetected”, the Activity (Rattus norvegicus [2]) was 4% and the Drug metabolism (Rattus norvegicus [3]) was “Not Active”. For the same compound, the Drug metabolism (Rattus norvegicus [4]) was “metabolite_notdetected”, the Activity (Rattus norvegicus [5]) was “Non-toxic” and the Drug metabolism (Rattus norvegicus [6]) was “metabolite_notdetected”. For the same compound, the Activity (Rattus norvegicus [7]) was “Non-toxic”, the Drug metabolism (Rattus norvegicus [8]) was “metabolite_detected” and the Drug metabolism (Rattus norvegicus [9]) was “metabolite_notdetected”. For the same compound, the Drug metabolism (Rattus norvegicus [10]) was “metabolite_notdetected”, the Drug metabolism (Rattus norvegicus [11]) was “metabolite_detected” and the concentration (Rattus norvegicus [12]) was 23 µM. For the same compound, the Ratio [13] was 2.2, the Drug metabolism (Rattus norvegicus [14]) was 23 nmol/g and the Drug metabolism (Rattus norvegicus [15]) was “metabolite_detected”. For the same compound, the Drug metabolism (Rattus norvegicus [16]) was 300 nmol/g, the Drug metabolism (Rattus norvegicus [17]) was 5 nmol/g and the Drug metabolism (Rattus norvegicus [18]) was 19 nmol/g. It also gave an Activity (Rattus norvegicus [19]) of 96%, an Activity (Sapajus apella) of 90% and a Drug metabolism (Rattus norvegicus [20]) of 201 nmol/g. For the same compound, the Activity (Rattus norvegicus [21]) was 20 mg/dL, the Drug metabolism (Rattus norvegicus [22]) was 156 nmol/g and the Drug metabolism (Rattus norvegicus [23]) was less than 5 nmol/g. For the same compound, the Drug metabolism (Rattus norvegicus [24]) was 23 nmol/g, the Drug metabolism (Rattus norvegicus [25]) was “metabolite_notdetected” and the Drug metabolism (Rattus norvegicus [26]) was 17 nmol/g. The Drug metabolism (Rattus norvegicus [27]) was 46 nmol/g, the Drug metabolism (Rattus norvegicus [28]) was “metabolite_notdetected” and the Drug metabolism (Rattus norvegicus [29]) was “metabolite_detected”. For the same compound, the Drug metabolism (Rattus norvegicus [30]) was 26 nmol/g, the Drug metabolism (Rattus norvegicus [31]) was “metabolite_notdetected” and the Drug metabolism (Rattus norvegicus [32]) was 161 nmol/g.
